N-glyco inh = blocks N-linked glycosylation in D54 reporter cells. D54 ERlucT glycosylation luciferase reporter, 24 h; percent of 100 nM tunicamycin response. reporter increase, % at 12.5 µM. 0.23% of 360,000 active. AID 588692;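 active = mean luciferase reporter signal, scaled so untreated is 0 and the glycosylation-blocking control 100, at or above a set limit in every replicate; inconclusive = mean reaches the limit but not every replicate does; inactive = mean below the limit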;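 note: luciferase carries N-glycosylation sites so blocking glycosylation raises the light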
PfHsp90 set2 = reduces growth (ATP signal) of yeast expressing P. falciparum Hsp90 | S. cerevisiae expressing PfHsp90, BacTiter-Glo ATP, 48 h; yeast lacking PDR1 and PDR3 efflux regulators | inhibition, % at 9.4 µM | 0.32% of 310,000 active;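 active = every replicate shows inhibition above about 80%, whatever the replicate mean, limit read from the data; inconclusive = mean inhibition reaches the set limit but some replicate falls short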
Arr AP2 block = human beta-arrestin and AP2 interaction inhibition. FITC-arrestin peptide / GST-AP2 beads, flow cytometry; AP2 beta2 appendage carries R879A mutation. inhibition, % at 10 µM. 0.31% of 340,000 active. AID 504490;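 active = inhibition above a set limit, near 3 SD of compounds lacking own fluorescence, cut at about 54% in these data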
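System: GST-AP2 R879A bound to glutathione beads, E. coli-expressed. Also added: 50 nM FITC-arrestin peptide. Schedule: compound with beads 12 min RT, then probe 1 h RT. Signal: bead flow cytometry, FITC channel. Read-out basis: percent response.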
PAX8 inh HTS = PAX8 transcriptional activity inhibition | RMG-I TPO-luciferase reporter, SteadyGlo, 24 h | inhibition, % at 12.6 µM | 1.2% of 360,000 active | AID 652154;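 active = mean replicate inhibition at least 60% with every replicate also reaching 60%; inconclusive = only one of the two criteria is met; inactive = mean below 60% and not all replicates reaching 60%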;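 note: luciferase light reporting Pax8 driven TPO promoter activity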
Rtt109 Vps75 = blocks Candida albicans Rtt109/Vps75 acetyltransferase activity. Q5AAJ8. purified Rtt109/Vps75, ThioGlo CoA-SH fluorescence, 4 h. inhibition, % at 34.9 µM. 0.16% of 330,000 active;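 active = inhibition of at least 50% in every replicate; inconclusive = best replicate reaches 50% inhibition but some replicates fall short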
Target sequence (Q5AAJ8 whole entry, looked up): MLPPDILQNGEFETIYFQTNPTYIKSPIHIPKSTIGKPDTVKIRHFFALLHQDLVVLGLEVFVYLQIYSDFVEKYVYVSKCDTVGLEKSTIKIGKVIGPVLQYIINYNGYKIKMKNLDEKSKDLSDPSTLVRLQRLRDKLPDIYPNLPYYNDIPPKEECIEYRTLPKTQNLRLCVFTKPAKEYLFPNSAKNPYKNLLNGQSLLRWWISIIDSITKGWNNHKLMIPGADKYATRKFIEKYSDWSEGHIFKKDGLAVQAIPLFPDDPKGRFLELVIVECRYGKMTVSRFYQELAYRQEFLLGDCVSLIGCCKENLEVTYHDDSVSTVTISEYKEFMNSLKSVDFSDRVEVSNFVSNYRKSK
Env fusion inh = inhibitors of HIV Env-mediated cell fusion; 1.1% of 360,000 active; AID 651610; HeLa-JRFL Env/CEM21 cell fusion, luciferase; inhibition, % at 12.3 µM;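 active = mean replicate inhibition score of at least 50 and every replicate individually at or above 50; inconclusive = only one of the two criteria met; inactive = mean below 50 and not all replicates reaching 50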
A number is an active result; 0 = inactive; ? = inconclusive; - = no result shown. Hits are enriched below; roughly 2.3% of the tested compounds scored in any of these assays.

SMILES	N-glyco inh	PfHsp90 set2	Arr AP2 block	PAX8 inh HTS	Rtt109 Vps75	Env fusion inh
CCOC(=O)c1c(CSC(=N)N)n(-c2ccc(C)cc2)c2cc(Br)c(OC(C)=O)cc12	0	-	0	?	0	0
Cc1cc(C(=O)Nc2cccc3c2O[C@@H](CN(C)Cc2ccccc2)[C@H](C)CN([C@@H](C)CO)C3=O)n(C)n1	-	-	-	0	-	0
C[C@@H]1CCCCO[C@H](CN(C)C)[C@H](C)CN([C@H](C)CO)C(=O)c2cc(NS(C)(=O)=O)ccc2O1	-	-	-	0	-	0
COc1cccc(/C=N/Nc2ncnc(Cl)c2N)c1O	0	0	0	-	0	55
C[C@@H]1CCCCO[C@H](CN(C)C(=O)c2ccccc2)[C@H](C)CN([C@H](C)CO)C(=O)c2cc(NC(=O)c3ccccc3)ccc2O1	-	-	-	0	-	0
C[C@@H]1CCCCO[C@H](CN(C)Cc2ccc(C(F)(F)F)cc2)[C@@H](C)CN([C@H](C)CO)C(=O)c2cc(NS(=O)(=O)c3ccccc3)ccc2O1	-	-	-	0	-	0
CCCc1nnc(NC(=O)CN2C(=O)c3ccccc3C2=O)s1	0	0	0	-	0	-
CNC1=C(N(C(C)=O)c2ccc(Br)cc2)C(=O)c2ccccc2C1=O	0	0	0	105	0	-
C[C@@H]1CN([C@@H](C)CO)C(=O)Cc2cc(NC(=O)Nc3ccc(C(F)(F)F)cc3)ccc2O[C@H]1CN(C)Cc1ccccc1	-	-	-	68	-	0
COc1cc(SC)ccc1C(=O)Nc1ncc(C)s1	0	0	0	84.5	0	0
N#Cc1c([N+](=O)[O-])cc([N+](=O)[O-])cc1S(=O)(=O)Cc1ccccc1	0	0	0	101	0	-
COc1ccc(S(=O)(=O)Nc2ccc3c(c2)C(=O)N([C@@H](C)CO)C[C@@H](C)[C@H](CN(C)Cc2ccc4c(c2)OCO4)OCCCC[C@H](C)O3)cc1	-	-	-	0	-	0
COc1ccc(S(=O)(=O)N(C)C[C@@H]2OCCCC[C@H](C)Oc3ccc(NS(=O)(=O)c4ccc(Cl)cc4)cc3C(=O)N([C@H](C)CO)C[C@@H]2C)cc1	-	-	-	78.8	-	-
C[C@@H]1CN([C@H](C)CO)C(=O)c2cc(NC(=O)Cn3cnnn3)ccc2O[C@H]1CN(C)S(=O)(=O)c1ccccc1	-	-	-	-	-	0
Cn1cc(S(=O)(=O)N2CCOCC2)cc1C(=O)Nc1cccc(Cl)c1	0	0	0	0	0	98
COc1cc(/C=C/C(=O)Nc2nnc(CC(C)C)s2)cc(OC)c1OC	0	0	0	0	0	57
O=C(C[C@@H]1C=C[C@H](NC(=O)Nc2ccc(F)cc2)[C@H](CO)O1)NCCN1CCCC1	-	-	-	0	-	0
CN(C)CC(=O)Nc1ccc2c(c1)[C@H]1C[C@H](CC(=O)NC3CCCC3)O[C@@H](CO)[C@H]1O2	-	-	-	0	-	0
CCCC(=O)Nc1ccc2c(c1)C(=O)N(C)C[C@@H](OC)[C@H](C)CN(C(C)=O)[C@@H](C)CO2	-	-	-	-	-	0
COc1ccc(C2=Nn3c(nnc3-c3ccccc3OC)SC2)cc1OCC1CC1	0	0	0	77.5	0	0
CC(C)COCc1ccc(O)c2ncccc12	0	0	0	72	-	0
COc1ccccc1CNC(=O)c1cc(-c2ccccc2C)n(CC2CC(c3cccc([N+](=O)[O-])c3)=NO2)n1 (centres undefined)	0	0	0	0	0	60
N#Cc1c(NCc2ccccc2)ccnc1NCc1cccnc1	0	-	0	0	0	106.8
CCC(=O)Nc1cc(-c2nn(C)c(=O)c3ccccc23)ccc1OC	0	0	0	-	0	0
CC[C@@]1(C(=O)OC)N[C@H](CN(C)C(=O)Nc2ccc(C)cc2)[C@@H]2C(=O)N(Cc3ccccc3)C(=O)[C@@H]21	0	0	0	0	0	66
SMILES	N-glyco inh	PfHsp90 set2	Arr AP2 block	PAX8 inh HTS	Rtt109 Vps75	Env fusion inh
Nc1ccc(S(=O)(=O)c2ccc(N3CCOCC3)c(N)c2)cc1	0	-	-	0	-	80.6
CO[C@@H]1CN(C)C(=O)c2cc(NC(=O)NC(C)C)ccc2OC[C@H](C)NC[C@H]1C	-	-	-	0	-	0
COc1ccc(C2=NOC(Cn3nc(-c4ccccc4)cc3C(=O)NCc3cccc(Br)c3)C2)cc1 (centres undefined)	0	0	0	0	0	0
COc1ccc(S(=O)(=O)N(C)C[C@@H]2Oc3ccc(NC(=O)Nc4ccc(C(F)(F)F)cc4)cc3CC(=O)N([C@H](C)CO)C[C@@H]2C)cc1	-	-	-	77.8	-	0
COc1cc(C(=O)O[C@H]2CC(C)=CC[C@@]3(C)CC[C@@](O)(C(C)C)[C@H]23)ccc1O	0	0	0	0	0	88.2
COC(=O)C1=C(N)Oc2cc(N(C)C)ccc2C1c1ccccc1OC (centres undefined)	0	0	0	-	-	61
CCCNC(=O)N1CC2(C1)[C@H](c1ccccc1)[C@H](CO)N2Cc1ccc(F)cc1	-	-	-	0	-	-
COc1cccc(/C=C2/Sc3ccc(C(=O)NCCN4CCCC4)cc3NC2=O)c1	0	0	0	0	55	0
CCCc1cn(CC[C@H]2CC[C@H](NC(=O)Nc3ccccc3F)[C@@H](CO)O2)nn1	-	-	-	0	-	0
CN1c2ccccc2C(C)(C)C12C=Cc1cc(O)ccc1O2 (centres undefined)	0	-	0	-	0	-
Cc1ccc(C(=O)ONC(=O)c2ccc(Cl)cc2)cc1[N+](=O)[O-]	0	108	0	0	0	0
CCOC(=O)C1=C(C(=O)OCC)C2N(Cc3ccc(Br)cc3)c3ccccc3[C@@]23C[C@@H](C(=O)OC)N(S(=O)(=O)c2cccs2)C3=N1 (some centres undefined)	-	-	-	0	-	59
COc1ccc(F)cc1C1=CC(=O)C[C@H](c2ccc3c(c2)OCO3)C1	30	0	0	0	0	-
CCSc1nc2ccccc2n1C(=O)/C=C\c1ccc(OC)c(OC)c1	0	0	0	70	0	0
CCC(=O)Nc1ccc2c(c1)C(=O)N(C)[C@H]1CC[C@@H](CC(=O)NC3CCCC3)O[C@@H]1CO2	-	-	-	0	-	0
COc1ccc(NC(=O)CSc2nnc(Cn3cnc([N+](=O)[O-])n3)n2C)cc1	0	0	0	0	0	0
O=C(Nc1ccccc1)c1cn2ccccc2n1	0	0	0	0	0	0
O=C(C[C@H]1C[C@H]2c3cc(NS(=O)(=O)c4ccc(F)cc4)ccc3O[C@H]2[C@H](CO)O1)NCc1ccc(-c2ccccc2)cc1	-	-	-	84	-	0
COc1ccc(C(=O)/C=C/c2ccc(O)cc2)cc1	0	0	0	-	0	-
COc1ccc(NC(=O)N(C)C[C@H]2Oc3ccc(NS(=O)(=O)c4cccs4)cc3CC(=O)N([C@@H](C)CO)C[C@@H]2C)cc1	-	-	-	0	-	0
COC(=O)CNC(c1ccccc1)c1cc(C)ccc1NC(=O)CNC(=O)OCc1ccccc1 (centres undefined)	0	-	0	-	0	73
Nc1c(C(=O)NCC2CCCO2)sc2nc3c(c(-c4ccco4)c12)CC/C3=C\c1ccco1 (centres undefined)	0	0	56.2	0	0	0

From PubChem
